We go through seven compounds from ChEMBL document CHEMBL1156370, “Leishmanicidal, antiplasmodial, and cytotoxic activity of novel diterpenoid 1,2-quinones from Perovskia abrotanoides: new source of tanshinones” (J Nat Prod, 2001).

As usually defined, the IC50 is the concentration that inhibits the measured activity by half.

In one assay the test system is Leishmania major. Description: Antileishmanial activity against Leishmania major promastigotes assessed as inhibition of [3H]thymidine uptake after 2 hrs by liquid scintillation counting. In kind it is functional, organism-based. In outline:
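WHO reference vaccine strain promastigotes kept at 26 °C in RPMI 1640 with 25 mM HEPES, 4 mM L-glutamine, gentamicin, 10% heat-inactivated FCS. Compounds from DMSO stock diluted in medium, incubated with 1 × 10^7 promastigotes/mL for 2 h; [3H]thymidine then added, 18 h further incubation, harvest, scintillation counting of incorporated label.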

Assay [1] in a line: Cytotoxicity against drug-sensitive human KB-3-1 cells after 48 hrs by MTS/PMS assay. In kind it is functional, cell-based. The note with it: KB 3-1, 48 h. The gist of the method: (§1)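 Mycoplasma-free KB-3-1 and vinblastine-selected KB-V1 (passages 5-15, no vinblastine pressure) in DMEM/10% FBS, 37 °C, 5% CO2. Seeded 4 × 10^3 (KB-3-1) or 7 × 10^3 (KB-V1) cells/well, 24 h preincubation, then 48 h with compounds (DMSO ≤0.25%). MTS/PMS read at 492 nm after ~50 min; six repeats per concentration, IC50 from ≥3 independent determinations on different passages.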

A short description of assay [2]: Cytotoxicity against multidrug-resistant human KBV1 cells after 48 hrs by MTS/PMS assay. In kind it is functional, cell-based. To be noted: KB-V1, 48 h. In outline:
as §1

The nature of assay [3]: Resistance index, ratio of IC50 for multidrug-resistant human KBV1 cells to IC50 for drug-sensitive human KB-3-1 cells. In kind it is functional.
Another assay relates to PBMC. Description: Inhibition of phytohemagglutininin A-stimulated human PBMC proliferation assessed as decrease in [14C]thymidine incorporation. In kind it is functional, cell-based. (Incorporation of labelled thymidine or its analogues reports DNA synthesis.)
The test system of another assay is Plasmodium falciparum. Description: Antimalarial activity after 24 hrs against chloroquine-sensitive Plasmodium falciparum 3D7 by [3H]phenylalanine uptake.

For the compound `C[C@@H]1[C@H](O)[C@@H](C)/C=C/C=C/C=C/C=C/C=C/C=C/C=C/[C@H](O[C@@H]2O[C@H](C)[C@@H](O)[C@H](N)[C@@H]2O)C[C@@H]2O[C@](O)(C[C@@H](O)C[C@@H](O)[C@H](O)CC[C@@H](O)C[C@@H](O)CC(=O)O[C@H]1C)C[C@H](O)[C@H]2C(=O)O` [AMPHOTERICIN B], the IC50 with Leishmania major came out at 0.16 µM.
Consider `COC(=O)c1ccccc1-c1c2ccc(=N)cc-2oc2cc(N)ccc12.Cl` [RHODAMINE123], for which the IC50 is 1.6 µM in assay [1] and more than 500 µM in assay [2]. The “Ratio IC50” value in assay [3] came to 500.
As to `C[C@H]1COC2=C1C(=O)C(=O)c1c2ccc2c1C(=O)CCC2(C)C`, the IC50 with Leishmania major stood at 25.7 µM; in the assay on PBMC, 12.4 µM; in the assay with Plasmodium falciparum, 17.6 µM.
As to `CC[C@]1(O)C[C@@H]2CN(CCc3c([nH]c4ccccc34)[C@@](C(=O)OC)(c3cc4c(cc3OC)N(C)[C@H]3[C@@](O)(C(=O)OC)[C@H](OC(C)=O)[C@]5(CC)C=CCN6CC[C@]43[C@@H]65)C2)C1` [VINBLASTINE], in assay [3], the “Ratio IC50” value is 210.
For the compound `CC(C)C1=Cc2ccc3c(c2C(=O)C1=O)C(=O)CCC3(C)C`, the IC50 in the assay on Leishmania major was determined as 17.9 µM; in assay [1], 46.6 µM; in assay [2], 47.8 µM; with PBMC, 44.6 µM; in the assay with Plasmodium falciparum, 13 µM.
As to `C[C@H]1COC2=C1C(=O)C(=O)c1c2ccc2c1[C@H](O)CCC2(C)C`, the IC50 in the assay with Leishmania major came to 46.7 µM; in assay [1], 5 µM; in assay [2], 5.6 µM; in the assay with PBMC, 16 µM; with Plasmodium falciparum it was 26.9 µM.
In the case of `C[C@H]1COC2=C1C(=O)C(=O)c1c2ccc2c1CCCC2(C)C` [CRYPTOTANSHINONE], the IC50 in the assay with Leishmania major was 18.4 µM; in assay [1], 6.9 µM; in assay [2], 7.5 µM; with PBMC, 37.4 µM; with Plasmodium falciparum, 12.5 µM.
